Assay results pooled from the literature.
Protocols differ between the studies behind these lines.
Target: Mitogen-activated protein kinase 7 (MAPK7, Homo sapiens, UniProt Q13164)

| Compound | effect on | method | concentration | remaining binding [%] |
| --- | --- | --- | --- | --- |
| O=C(c1ccc(Nc2nccc(-c3cc4ccccc4s3)n2)cc1)N1CCC(N2CCCC2)CC1 | binding | competition with immobilised ligand | 1 µM | 100 |
| COc1cnc(Nc2cccc(S(N)(=O)=O)c2)nc1N1CCN(c2ccccc2)CC1 | binding | competition with immobilised ligand | 1 µM | 100 |
| Nc1ncc2c(n1)-c1c([nH]c3ccc(C#CC4CC4)cc13)CCCC2 | binding | competition with immobilised ligand | 1 µM | 85 |
| N[C@H]1CCN(c2nccc(-c3cnn4ncccc34)n2)C1 | binding | – | 1 µM | 100 |
| Cc1noc([C@H]2C[C@@H](c3ccc(C(F)(F)F)cc3)CN(C(=O)N3CCS(=O)(=O)C3)C2)n1 | cell-free assay | competition with immobilised ligand | 1 µM | 87 |
| O=C(c1ccc(Nc2ncc(Cl)c(-c3cc4ccccc4s3)n2)cc1)N1CCC(N2CCCC2)CC1 | binding | competition with immobilised ligand | 1 µM | 60 |
| CN(C)c1ncc(F)c(-c2cnn3ncccc23)n1 | binding | – | 1 µM | 99 |
| CNC(=O)[C@@H]1CC[C@@H](n2c(-c3ccc4cnccc4c3)nc3ccc(C(=O)NCc4cccc(C(N)=O)c4)cc32)C1 | binding | competition with immobilised ligand | 1 µM | 100 |
| O=C(Nc1c[nH]nc1C(=O)NC1CCNCC1)c1cc(F)cc(F)c1 | binding | competition with immobilised ligand | 1 µM | 83 |
| CN(C)c1nccc(-c2cnc3ncccn23)n1 | binding | – | 1 µM | 92 |
| CS(=O)(=O)N1CCCC(NC(=O)[C@H](CCC2CCCCC2)NC(=O)c2ccc(CNC(=O)c3cnc4ccccn34)cc2)C1 (some centres unmarked) | cell-free assay | competition with immobilised ligand | 0.1 µM | 94 |
| C[C@H]1CCN(c2nccc(-c3cnn4ncccc34)n2)C1 | binding | – | 1 µM | 93 |
| CN([C@@H]1CCc2c(CC(=O)O)c3ccccc3n2C1)S(=O)(=O)c1ccc(F)cc1 | cell-free assay | competition with immobilised ligand | 1 µM | 100 |
| O=C(NCCCN1CCOCC1)c1ccc(Nc2nccc(-c3cc4ccccc4s3)n2)cc1 | binding | competition with immobilised ligand | 1 µM | 87 |
| F[C@@H]1CCN(c2nccc(-c3cnn4ncccc34)n2)C1 | binding | – | 1 µM | 100 |
| COc1ccc2c(O[C@@H]3C[C@H]4C(=O)N[C@]5(C(=O)O)CC5/C=C\CCCCC[C@H](NC(=O)OC5CCCC5)C(=O)N4C3)cc(-c3csc(NC(=O)C(C)C)n3)nc2c1C (some centres unmarked) | cell-free assay | competition with immobilised ligand | 1 µM | 100 |
| CN(CCCC(F)(F)F)c1nccc(-c2cnn3ncccc23)n1 | binding | – | 1 µM | 100 |
| CNC(=O)Nc1ccc2c(c1)[C@@]1(CC2)OC(=O)N(CC(=O)N(Cc2ccc(F)cc2)[C@@H](C)C(F)(F)F)C1=O | cell-free assay | competition with immobilised ligand | 1 µM | 85 |
| C=CC(=O)N1CCC(C(=O)NCC(=O)N2CCN(c3nc(-c4cnc(N)nc4C(F)F)nc(N4CCOCC4)n3)CC2)CC1 | binding | competition with immobilised ligand | 1 µM | 100 |
| N#Cc1ccc(Nc2ccc3[nH]c(=O)[nH]c3c2)c(Cl)c1 | cell-free assay | competition with immobilised ligand | 1 µM | 100 |
| CCN1CCN(Cc2ccc(C(=O)Nc3ccc(C)c(Oc4ccc5c(c4)CC(=O)N5)c3)cc2C(F)(F)F)CC1 | binding | competition with immobilised ligand | 1 µM | 100 |
| C[C@@]1(Cc2ccc(C#N)cc2)C(=O)N(c2cc(Cl)cc(Cl)c2)c2ncc(C(=O)NC3(c4nc(C5CCC5)no4)CC3)n21 | cell-free assay | competition with immobilised ligand | 1 µM | 100 |
| COc1cc(C(=O)N2CCC(N3CCN(C)CC3)CC2)ccc1Nc1ncc2c(n1)N(C)c1ccccc1C(=O)N2C | binding | competition with immobilised ligand | 10 µM | 0.05 |
